Screens deposited in PubChem by several laboratories.
An excerpt weighted towards active compounds, which were near 1.2% of everything screened.
PERK inh – blocks human PERK kinase. CHO PERK-DD fusion, SEAP luminescence translation reporter. inhibition, % at 5.6 µM. hit rate 0.17% among 220,000. AID 1416;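 active = inhibition above the mean inhibition of all tested compounds plus 3 SD, set separately per screening campaign, cut at about 2.9% in these data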;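 note: PERK kinase domain activated by AP20187 dimerizer at 100 nM; 0% = DMSO with dimerizer and 100% = rapamycin at 8.4 µM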
Autophagy mod – autophagy modulation, high-content screen; hit rate 0.98% among 190,000; MEF GFP-LC3 puncta imaging; test concentration mostly 10 µM; AID 463193; calls only at 10 µM (by protocol);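 active = percentage of spot-positive cells more than 3 SD above its plate mean, without a fluorescence outlier flag or 80% toxicity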;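 note: spot-positive cell cutoff set from DMSO-treated cells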
HKDC1 inhibitor – blocks human hexokinase HKDC1 activity | hit rate 0.16% among 340,000 | inhibition, % at 20 µM | AID 493160 | recombinant HKDC1, G6PDH/diaphorase resazurin coupled fluorescence | Q2TB90;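 active = inhibition above about 35% when tested at 20 µM, limit read from the data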;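 note: plate controls were DMSO wells with enzyme for no effect and DMSO wells lacking enzyme for full effect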
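Incubation: 90 min at room temperature in dark / Material: recombinant HKDC1 (HK5) hexokinase enzyme, produced in-house / Quantity: enzyme 5 µg/mL final / Compound: one dose of 20 µM, 1% DMSO / Reagent: glucose and ATP substrates / Buffer or medium: Tris pH 8.0 buffer with MgCl2, Tween-20, BSA, BME / Technique: resorufin fluorescence at 613 nm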
HSV replic up – increases HSV replication in cells | HSV replication augmentation in cells, fold increase | maximum fold increase | hit rate 0.005% among 220,000; in the data active = maximum fold increase above about 1.5; tested in PC3 cells
TbHK1 inh – T. brucei hexokinase 1 inhibition; inhibition, % at 10 µM; hit rate 0.11% among 220,000; AID 1430; recombinant TbHK1, G6PDH-coupled NADH A340;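 active = inhibition of 50% or more in the single-dose primary screen; inactive = inhibition below 50%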
Dynein transport – blocks dynein driven cargo transport along microtubules. 3617.4 mouse cells, GR-EGFP nuclear translocation imaging; test concentration mostly 20 µM; stimulated with dexamethasone, 1 µM; hits give low values. z-score, hits read low. hit rate 0.47% among 220,000. AID 1381;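 active = plate z-score of nuclear minus cytoplasmic receptor signal below a set negative limit, without overly bright fluorescence or cell loss, cut at about -3.5 in these data, passing the limit was not always enough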;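 note: z-score of nuclear minus cytoplasmic ring GR-EGFP intensity difference per well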
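Buffer or medium: tetracycline-free induction medium containing charcoal-stripped FBS / Reagent: dexamethasone agonist, 1.0 µM final, for 30 min / Technique: automated 10x imaging of fixed Hoechst-stained cells / Times: induction 48 h, compound 1 h, agonist 30 min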
HKDC1 act conf – HKDC1 (human) activation, single-dose confirmed; shares compounds with HKDC1 inhibitor; recombinant HKDC1, G6PDH/diaphorase resazurin fluorescence; hits give low values; inhibition, % at 20 µM; hit rate 14% among 740; AID 504708;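 active = inhibition at or below a set negative limit, negative inhibition meaning the enzyme was activated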
Numbers without * were called inactive; i = inactive; ? = inconclusive; · = no result shown; ! = repeats disagree.

SMILES | PERK inh | Autophagy mod | HKDC1 inhibitor | HSV replic up | TbHK1 inh | Dynein transport | HKDC1 act conf
Cc1n[nH]c(=O)c2c(NC(=O)CSc3nnc(C4CC4)n3C)oc(C)c12 | · | · | 39.7* | · | · | · | -13.9
O=C(c1ccc(Cl)cc1)C1CCN(C(=O)NC2CCCCC2)CC1 | 0.2 | i | 8.1 | i | 1.8 | -0.357 | ·
O=C(Nc1nccs1)c1cc2c(s1)-c1ccccc1OC2 | 0.5 | i | -0.3 | · | -2.0 | -1.46 | ·
COC(=O)c1c(NC(C)=O)sc(Cc2ccccc2)c1C | -1.1 | i | -77.4 | i | 0.7 | 0.153 | -37.8*
Cc1cccc(C)c1Nc1nnc(SCc2cn3cccc(C)c3n2)s1 | 0.1 | i | 33.5 | i | -2.6 | -0.501 | 54.1
CN(C1CCCCC1)S(=O)(=O)c1cccc2nsnc12 | · | · | 0.5 | · | · | · | ·
Cc1cccc(N2N=C(C(=O)N3Cc4ccccc4CC3C(N)=O)CCC2=O)c1 (configuration not stated) | · | · | -6.3 | · | · | · | ·
O=Nc1c(O)ccc2cc(S(=O)(=O)O)ccc12 | · | · | 33.6 | · | · | · | 14.8
CC(NC1=CC(=O)c2cccnc2C1=O)C(O)c1ccccc1 (configuration not stated) | · | · | 46.1* | · | · | · | 43.3
COc1cc(/C=C2/C(=O)NN(c3ccc(Cl)c(Cl)c3)C2=O)cc([N+](=O)[O-])c1O | · | · | 49.6* | · | · | · | 33.1
O=c1cc(O)sc2ccccc12 | -0.2 | i | 42.9* | i | -1.3 | -0.336 | -16.1
COc1cccc(/C=C/C(=O)Nc2cccc(C(C)=O)c2)c1OC | 0.2 | i | -0.9 | i | -2.0 | -0.696 | ·
Cc1ccc(S(=O)(=O)N2CCN(C(=O)CN3C(=O)NC4(CCCCC4)C3=O)CC2)c(C)c1 | · | · | 38.3* | · | · | · | -17.9
CCOc1ccc(S(=O)(=O)Nc2cc(SCC(=O)O)c(O)c3ccccc23)cc1 | · | · | 60.3* | · | · | · | 31.2
Cc1ccc(-c2ccc(/C=C3\C(=O)ON=C3c3ccccc3)o2)c([N+](=O)[O-])c1 | 0.3 | i | 42.5* | i | 8.2 | -1.17 | 10.4
N#C/C(=C\c1ccc([N+](=O)[O-])o1)c1nc2ccccc2[nH]1 | 1.6 | i | 14.8 | · | 1.1 | 10.8 | ·
O=C1C(Nc2ccccc2)=C/C(=N/S(=O)(=O)c2cccs2)c2ccccc21 | -0.7 | i | 67.7* | i | -5.1 | -0.465 | 65.0
CCCCCCCCCC(=O)NNC(=O)c1c(O)c2ccccc2n(CC)c1=O | 0.8 | i | -40.8 | i | 2.1 | -0.137 | -21.2
COc1ccc(S(=O)(=O)c2ccc(OC)cc2)cc1 | 1.1 | i | -6.8 | i | -9.2 | -0.898 | ·
Cn1c(-c2ccccc2)c(C(=O)CC#N)c2ccccc21 | -0.1 | i | -45.2 | i | -4.0 | -0.29 | -42.0*
CC(=O)c1cccc(OCc2cc(C(=O)NCCC3=CCCCC3)no2)c1 | · | · | -3.1 | · | · | · | ·
CCOC(=O)c1cc(-c2ccc(/C=C3/C(=O)N(c4ccc(C(=O)O)cc4)N=C3C)o2)ccc1Cl | · | · | 42.5* | · | · | · | 15.3
CCNC(=S)N1CCC(NC(=O)C2CCCCC2)CC1 | 0.3 | i | -2.6 | i | -6.2 | 1.17 | ·
Cc1ccc(C(=O)OCC(=O)NC2CCCCCC2)c(C)c1 | · | · | -5.8 | · | · | · | ·
Cc1ccccc1NC(=O)NC1(C(=O)NCC2CCCO2)CCCCC1 (configuration not stated) | · | · | -5.9 | · | · | · | ·
SMILES | PERK inh | Autophagy mod | HKDC1 inhibitor | HSV replic up | TbHK1 inh | Dynein transport | HKDC1 act conf
Cc1c(Cc2ccccc2)sc(NC(=O)Cc2ccccc2)c1C(N)=O | -0.7 | i | -52.4 | i | 7.0 | 3.21 | -7.0
N#Cc1ccc(Cl)cc1NC(=O)CSc1nc2nc(-c3cccs3)cc(C(F)(F)F)c2c(=O)[nH]1 | 0.7 | · | · | i | -39.9 | 0.223 | ·
CC(=O)Nc1cccc(C(=O)/C=C/c2ccc(Br)cc2)c1 | 0.2 | i | 25.8 | i | 16.4 | -2.69 | ·
COc1ccc(CCNS(=O)(=O)c2ccc(N3CCCC3=O)cc2)cc1 | 0.3 | i | -6.6 | i | -3.7 | -0.415 | ·
CCCN(CC(=O)Nc1ccccc1OC)C(=O)CCNC(=O)c1ccccc1OC | · | · | -3.0 | · | · | · | ·
Cc1c(Cc2ccccc2)c(=O)oc2c(C)c(OCC(=O)NCC3CCC(C(=O)O)CC3)ccc12 (configuration not stated) | · | · | 3.3 | · | · | · | ·
O=C(c1cc(-c2cccnc2)nc2ccccc12)N1CCN(S(=O)(=O)c2ccc(Cl)s2)CC1 | · | · | 1.1 | · | · | · | ·
C/C(=N\NC(=O)c1cc(C2CC2)nc2ccccc12)c1ccc(O)cc1O | · | · | -44.0 | · | · | · | -5.6
COC(=O)c1ccc2c(c1)C(C)(C)C(/C=C/c1ccccc1O)=[N+]2C | -1.1 | i | 38.3* | i | -5.1 | -3.2 | 7.0
CCC(Oc1ccc(Br)cc1)C(=O)N1CCN(c2ncccn2)CC1 (configuration not stated) | · | · | -3.4 | · | · | · | ·
O=C1/C(=C\c2ccc(-c3ccccc3[N+](=O)[O-])o2)C(c2ccccc2)=NN1c1ccccc1 | 0.5 | i | 42.3* | i | -6.2 | -1.02 | 2.5
CCc1ccc(S(=O)(=O)Nc2ccc(O)c3ccccc23)cc1 | · | · | 44.0* | · | · | · | 20.4
COc1ccc2cc(CCNC(=O)c3ccc(S(=O)(=O)N4CCCC4)cc3)c(=O)[nH]c2c1 | · | · | 32.5 | · | · | · | 59.8
CCCCNCCOCCOc1ccccc1-c1ccccc1 | -0.6 | i | -58.9 | · | 8.5 | -0.809 | -7.3
Cc1ccc(N=Cc2cc(Cc3ccccc3Cl)cc([N+](=O)[O-])c2O)c(O)c1 | -0.2 | i | 30.4 | i | 11.9 | 0.956 | 30.2
CCN(CC)S(=O)(=O)c1cccc(C(=O)N/N=C(\C)c2ccc(O)cc2O)c1 | 0.4 | i | -42.7 | i | -3.2 | -0.294 | -19.4
CCc1ccc(S(=O)(=O)Nc2cc(SCC(=O)O)c(O)c3ccccc23)cc1 | 0.2 | i | 54.5* | i | 3.8 | 0.805 | 26.5
O=C(O)c1ccccc1-c1c2cc(I)c(=O)c(I)c-2oc2c(I)c(O)c(I)cc12 | · | · | 68.6* | · | · | · | 43.5
CC(C)N(Cc1nccn1C)C(=O)CC1C(=O)NCCN1Cc1ccc(F)c(F)c1 (configuration not stated) | · | · | 1.3 | · | · | · | ·
CCn1c(SCC(=O)Nc2ccccc2)nnc1-c1cccs1 | 0.9 | · | -6.2 | i | -5.0 | -0.405 | ·
COc1cccc2c1C(=O)C=C(C)C2=O | -0.5 | i | -43.4 | ? | 47.1 | -2.88 | -30.6
NC(=S)N/N=C/c1ccc(Br)o1 | 0.3 | i | -55.3 | i | -47.1 | 0.799 | -9.9
O=S1(=O)c2c(F)cccc2O[C@@H](COCc2ccccc2)CN1CCc1ccc(F)cc1 | · | · | -1.3 | · | · | · | ·
COc1cc(N=c2ssnc2Cl)cc(OC)c1 | -0.1 | i | -51.1 | i | 16.7 | -4.16 | -33.5
